Blank lines part the entries; values can stand above or below the molecule they belong to.
Legend:
[1] = test system: Hec50co cells; assay: Cell viability; assay type: cell-based, human; details: PD98059 alone
[2] = rats, 2-compartment open model; cited from earlier work
[3] = Plasma pharmacokinetics after IV injection in mice; assay type: in vivo, BALB/CJ mice; details: for C0 / clearance / MRT inf / half-life / Vd: BALB/CJ, mouse, iv, 113 ug; for clearance: Cl; for MRT inf: MRT0-inf; for Vd: Vss
Summary of the method: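 Same IV dosing of mice (113 μg, solution or nanoparticle-loaded), sampled 5, 30, 60, 120, 180 and 360 min. Blood was spun at 10,600 xg for 5 min, and plasma was extracted and assayed by C18 HPLC-UV (methanol:water 70:30, 0.1% TFA, 320 nm). Concentration–time data were analysed in PK Solver by non-compartmental, 1- and 2-compartment models. n = 3, mean ± SD.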

[4] = test system: Hec50co cells; assay: Cell cycle analysis by flow cytometry; assay type: cell-based, human
Summary of the method: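 Hec50co cells seeded at 5×10^3 cells/well in complete DMEM and held 24 hr at 37°C, 5% CO2. They were then exposed 24 hr to taxane (5 or 10 nM), MEK inhibitor (25 μM) or both. Cells were PBS-washed, trypsinized, fixed in ice-cold 70% ethanol 30 min at 4°C, then taken up in PBS with 1% NP40 and 100 μg/mL RNase at 37°C for 30 min. Flow cytometry gave % cells per phase; mean ± SD, n = 3.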

[5] = Biodistribution of PD98059 in mouse organs after IV injection; assay type: in vivo, BALB/CJ mice; details: mice; for AUC0-6: IV
Summary of the method: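 BALB/CJ mice (8 weeks, 20–23 g) got 113 μg test compound as solution, or as loaded PAMAM-coated PLGA-PEG nanoparticles (3 mg, equivalent dose), IV retro-orbitally. Organs were taken at 5–360 min, rinsed, bead-homogenised in PBS with 7-hydroxyflavone internal standard, and ethyl acetate-extracted. Levels were measured by C18 HPLC-UV at 320 nm against the area ratio to standard. n = 3, mean ± SD.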

[6] = in 24 h; cited from earlier work
[7] = Non compartment model, IV, mice
[8] = One-compartment model, IV, mice
[9] = Two-compartment model, IV, mice

C0 ([3]; C0, Non compartment model, mice): 2.91 µg/mL
C0 ([3]; C0, One-compartment model, mice): 2.63 µg/mL
C0 ([3]; C0, Two-compartment model, mice): 3.15 µg/mL
clearance ([3]; Non compartment model, mice): 0.31 mL/min
clearance ([3]; One-compartment model, mice): 1.25 mL/min
clearance ([3]; Two-compartment model, mice): 0.29 mL/min
MRT inf ([3]; Non compartment model, mice): 7.29 h
MRT inf ([3]; One-compartment model, mice): 0.503 h
MRT inf ([3]; Two-compartment model, mice): 9.26 h
half-life ([3]; T1/2(α), Two-compartment model, mice): 0.151 h
half-life ([3]; T1/2(β), Two-compartment model, mice): 7.13 h
half-life ([3]; T1/2, Non compartment model, mice): 5.25 h
half-life ([3]; T1/2, One-compartment model, mice): 0.348 h
Vd [3, 7]: 0.136 L
Vd [3, 8]: 0.0379 L
Vd [3, 9]: 0.163 L
K ([3]; Non compartment model, IV 113 μg PD98059, mice): 0.0022 min⁻¹
AUC0-inf [3, 7]: 320.68 μg x min/mL
AUC0-t [3, 7]: 175.72 μg x min/mL
AUMC0-inf [3, 7]: 140,206.69 μg x min^2/mL
V [3, 7]: 141.65 mL
AUC0-inf [3, 8]: 79.61 μg x min/mL
AUC0-t [3, 8]: 79.61 μg x min/mL
AUMC0-inf [3, 8]: 2,402.29 μg x min^2/mL
K [3, 8]: 0.033 min⁻¹
V [3, 8]: 37.90 mL
A [3, 9]: 2.65 µg/mL
AUC0-inf [3, 9]: 340.78 μg x min/mL
AUC0-t [3, 9]: 170.01 μg x min/mL
AUMC0-inf [3, 9]: 189,279.12 μg x min^2/mL
B [3, 9]: 0.49 µg/mL
K10 [3, 9]: 0.0092 min⁻¹
K12 [3, 9]: 0.055 min⁻¹
K21 [3, 9]: 0.013 min⁻¹
V [3, 9]: 31.72 mL
α [3, 9]: 0.076 min⁻¹
β [3, 9]: 0.0016 min⁻¹
maximum PD98059 level in the brain ([5]; 5 minutes following IV injection): about 3 μg/g
AUC0-6 ([5]; Brain): 334.25 μg x min/mL
AUC0-6 ([5]; Heart): 160.37 μg x min/mL
AUC0-6 ([5]; Kidney): 301.47 μg x min/mL
AUC0-6 ([5]; Liver): 125.38 μg x min/mL
AUC0-6 ([5]; Lung): 459.51 μg x min/mL
AUC0-6 ([5]; Muscle): 129.86 μg x min/mL
AUC0-6 ([5]; Pancreas): 177.37 μg x min/mL
AUC0-6 ([5]; Spleen): 129.72 μg x min/mL
SMILES: COc1cccc(-c2cc(=O)c3ccccc3o2)c1N [PD98059, 2-(2-Amino-3-methoxyphenyl)-4H-1-benzopyran-4-one]
cytotoxicity ([1]; 5 μM): 3.8%
cytotoxicity ([1]; 10 μM): 5.3%
cytotoxicity ([1]; 25 μM): 17%
distribution half-life [2]: less than 10 minutes
cells at the G0/G1 phase ([4]; 25 μM PD98059, 24 hr): 63.04%
free PD98059 dissolved [6]: more than 80%

SMILES: CC(=O)O[C@H]1C(=O)[C@@]2(C)[C@H]([C@H](OC(=O)c3ccccc3)[C@]3(O)C[C@H](OC(=O)[C@H](O)[C@@H](NC(=O)c4ccccc4)c4ccccc4)C(C)=C1C3(C)C)[C@]1(OC(C)=O)CO[C@@H]1C[C@@H]2O [PTX, paclitaxel]
cells at the G2/M phase ([4]; 5 nM PTX + 25 μM PD98059, 24 hr): 42.15%
cells at the G2/M phase ([4]; 5 nM PTX, 24 hr): 37.2%
cells at the G2/M phase ([4]; 10 nM PTX + 25 μM PD98059, 24 hr): 74.99%
cells at the G2/M phase ([4]; 10 nM PTX, 24 hr): 45.74%

From article PMC8995400 (Drug delivery and translational research, 2021)
